# Assay results: ChEMBL document CHEMBL4052634, “Covalent inhibitors of LgtC: A blueprint for the discovery of non-substrate-like inhibitors for bacterial glycosyltransferases” (Bioorg Med Chem, 2017)
# Calls of active or inactive are those of the source. The rule behind the calls is not given here.
# Tests used:
# [1] = target: Intestinal-type alkaline phosphatase (Bos taurus) (UniProt P19111); experiment: Inhibition of calf intestinal alkaline […] at 0.1 to 100 uM using UDP as substrate after 20 mins by malachite green dye-based assay
# Sequence of Intestinal-type alkaline phosphatase (Bos taurus) (P19111 20-506 limits assumed): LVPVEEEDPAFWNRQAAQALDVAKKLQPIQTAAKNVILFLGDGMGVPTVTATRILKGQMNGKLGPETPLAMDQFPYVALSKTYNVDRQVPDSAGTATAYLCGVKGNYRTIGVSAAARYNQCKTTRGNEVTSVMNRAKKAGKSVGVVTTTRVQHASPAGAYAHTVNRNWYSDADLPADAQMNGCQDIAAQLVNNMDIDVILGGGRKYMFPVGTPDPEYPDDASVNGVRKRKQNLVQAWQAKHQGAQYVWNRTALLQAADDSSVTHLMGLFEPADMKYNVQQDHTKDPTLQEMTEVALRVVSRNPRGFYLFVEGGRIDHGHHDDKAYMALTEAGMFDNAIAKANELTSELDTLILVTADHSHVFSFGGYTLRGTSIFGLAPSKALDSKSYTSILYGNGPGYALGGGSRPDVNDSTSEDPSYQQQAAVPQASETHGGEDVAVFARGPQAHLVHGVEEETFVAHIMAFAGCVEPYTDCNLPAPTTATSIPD
# [2] = tested on: Neisseria meningitidis; experiment: (§1) Inhibition of Neisseria meningitidis alpha-1,4-galactosyltransferase assessed as consumption of donor UDP-Gal by measuring turnover rate at 0.1 to 100 uM using lactose as substrate preincubated for 5 mins followed by lactose and UDP-Gal addition measured after 20 mins by malachite green dye-based assay relative to total UDP-Gal used
# [3] = tested on: Neisseria meningitidis; experiment: as §1, with “20” for “5”
# [4] = tested on: Neisseria meningitidis; experiment: as §1, with “30” for “5”
# [5] = tested on: Neisseria meningitidis; experiment: as §1, with “60” for “5”
# [6] = tested on: Neisseria meningitidis; experiment: as §1, with “180” for “5”
# [7] = tested on: Neisseria meningitidis; experiment: Inhibition of Neisseria meningitidis alpha-1,4-galactosyltransferase assessed as rate constant for enzyme activity at 6 uM using lactose as substrate preincubated with substrate measured after 20 mins in presence of UDP-Gal
# Summary of the method: (§2)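 Activity measured at a series of inhibitor concentrations (0.5-200 µM range overall) after pre-incubation with LgtC for 0, 5, 10, 20 and 30 min, using the pre-incubation protocols (lactose 2 mM, UDP-Gal 28 µM, 20 min at 30 °C, malachite green); % of DMSO control plotted semi-logarithmically versus pre-incubation time to give kobs; kobs versus concentration gave Ki and kinact; triplicate.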
# [8] = tested on: Neisseria meningitidis; experiment: Inhibition of Neisseria meningitidis alpha-1,4-galactosyltransferase assessed as rate constant for enzyme activity at 15 uM using lactose as substrate preincubated with substrate measured after 20 mins in presence of UDP-Gal; summary of the method: as §2
# [9] = tested on: Neisseria meningitidis; experiment: Inhibition of Neisseria meningitidis alpha-1,4-galactosyltransferase assessed as rate constant for enzyme activity at 100 uM using lactose as substrate preincubated with substrate measured after 20 mins in presence of UDP-Gal; summary of the method: as §2
# [10] = tested on: Neisseria meningitidis; experiment: Inhibition of Neisseria meningitidis alpha-1,4-galactosyltransferase assessed as rate constant for enzyme activity at 200 uM using lactose as substrate preincubated with substrate measured after 20 mins in presence of UDP-Gal; summary of the method: as §2
# [11] = tested on: Neisseria meningitidis; experiment: as §1, with “50” for “100”
# [12] = tested on: Neisseria meningitidis; experiment: Inhibition of Neisseria meningitidis alpha-1,4-galactosyltransferase assessed as consumption of donor UDP-Gal by measuring turnover rate at 0.1 to 50 uM using lactose as substrate in presence of UDP-Gal measured after 20 min by malachite green dye-based assay relative to total UDP-Gal used
# Summary of the method: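 No pre-incubation: DTT-activated LgtC with MnCl2 5 mM, CIP 10 U/mL, egg-white lysozyme 1 mg/mL, 0.01% Triton, 13 mM HEPES pH 7.0, lactose 2 mM, inhibitor in DMSO (10% final); started with UDP-Gal 28 µM, 20 min at 30 °C, 20-50% donor turnover. Malachite green read at 620 nm against a UDP calibration curve, background without acceptor subtracted, % of assay window; triplicate minimum; IC50 from sigmoidal fit.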
# [13] = tested on: Neisseria meningitidis; experiment: as §1, with “50” for “100”, “10” for “5”
# Summary of the method: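 Enzyme (DTT-activated) with MnCl2 5 mM, CIP 10 U/mL, lysozyme 1 mg/mL, 0.01% Triton, 13 mM HEPES pH 7.0 and inhibitor in DMSO (10% final) pre-incubated 10 min at 30 °C before UDP-Gal (28 µM) plus lactose (2 mM) added; 20 min at 30 °C; UDP read by malachite green at 620 nm versus UDP standard curve, background-corrected; triplicate.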
# [14] = tested on: Neisseria meningitidis; experiment: as §1, with “assessed as” for “assessed”, “50” for “100”, “20” for “5”
# [15] = tested on: Neisseria meningitidis; experiment: as §1, with “50” for “100”, “30” for “5”
# [16] = tested on: Neisseria meningitidis; experiment: as §1, with “50” for “100”, “60” for “5”
# [17] = tested on: Neisseria meningitidis; experiment: as §1, with “50” for “100”, “180” for “5”
# [18] = tested on: Neisseria meningitidis; experiment: Binding affinity to Neisseria meningitidis alpha-1,4-galactosyltransferase assessed as covalent adduct formation at 50 uM by mass spectrometric analysis; details: TDE = time-dependent effect
# Summary of the method: (§3)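 LgtC stock without DTT activation, diluted in 13 mM HEPES pH 7.0, incubated with inhibitor (100 or 50 µM, added in DMSO; 10% final DMSO) for 20 min at 30 °C; samples injected directly for electrospray MS to detect protein-inhibitor adducts.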
# [19] = tested on: Neisseria meningitidis; experiment: Inhibition of Neisseria meningitidis alpha-1,4-galactosyltransferase assessed as rate constant for enzyme activity at 2 uM using lactose as substrate preincubated with substrate measured after 20 mins in presence of UDP-Gal; summary of the method: as §2
# [20] = tested on: Neisseria meningitidis; experiment: Inhibition of Neisseria meningitidis alpha-1,4-galactosyltransferase assessed as rate constant for enzyme activity at 3 uM using lactose as substrate preincubated with substrate measured after 20 mins in presence of UDP-Gal; summary of the method: as §2
# [21] = tested on: Neisseria meningitidis; experiment: Binding affinity to Neisseria meningitidis alpha-1,4-galactosyltransferase assessed as covalent-enzyme adduct formation at 100 uM after 20 mins by mass spectroscopy; details: 50 uM, in the assay text read “at 50 uM” for “at 100 uM”; summary of the method: as §3
smiles,measurement,setting,value
O=C1/C(=C\c2cccc(OCc3ccccc3)c2)C(C(F)(F)F)=NN1c1ccccc1,inhibition,[1],inactive
same,inhibition,[2],30%
same,inhibition,[3],27%
same,inhibition,[4],24%
same,inhibition,[5],29%
same,inhibition,[6],19%
same,K,[7],0.01 min⁻¹
same,K,[8],0.021 min⁻¹
same,K,[9],0.072 min⁻¹
same,K,[10],0.079 min⁻¹
COc1ccc(/C=C2\C(=O)N(c3ccccc3)N=C2C(F)(F)F)cc1Br,inhibition,[11],32%
same,inhibition,[12],30%
same,inhibition,[13],46%
same,inhibition,[14],32%
same,inhibition,[15],32%
same,inhibition,[16],39%
same,inhibition,[17],26%
same,Activity,[18],Tde
same,K,[19],0.012 min⁻¹
same,K,[20],0.025 min⁻¹
same,Activity,[21],Active
